The source of these data is ChEMBL document CHEMBL1629415, “Biological evaluation of donor-acceptor aminonaphthoquinones as antitumor agents” (Eur J Med Chem, 2010).

Data set [1] relates to T-24. The data set is described as follows: Induction of apoptosis in human T24 cells assessed as increase of caspase-3-mediated DEVDase activity at 5 ug/ml after 4 hrs. In kind it is functional. The note with it: in the assay text read “5 uM” for “5 ug/ml”. An outline of the steps:
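Positive-control arm: T24 cells exposed to sanguinarine for 4 h. Lysate supernatant then assayed for DEVD-AFC cleavage kinetically at room temperature (ex 380/em 500 nm), expressed as U/mg protein.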

For data set [2], the system named is BALB/3T3. The data set is described as follows: Cytotoxicity against mouse BALB/3T3 cells after 48 hrs by MTT assay. In kind it is cell-based. The note with it: BALB/3T3, 48 h. Summed up:
(§1)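 T24, DU145 and MCF7 grown in high-glucose DMEM with 10% fetal calf serum and penicillin/streptomycin. BALB/3T3 mouse fibroblasts grown in the same medium with 10% newborn calf serum. Cells seeded at 10 000/well for 24 h, then exposed 48 h at 37 C. MTT 0.5 mg/mL for 2 h, formazan dissolved in DMSO, read at 550 nm. EC50 is the concentration that lowers MTT reduction by 50% versus untreated control.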

In data set [3] the test system is T-24. The data set is described as follows: Cytotoxicity against human T24 cells after 48 hrs by MTT assay. To be noted: T-24, 48 h. It is filed as functional, cell-based. An outline of the steps:
as §1

For data set [4], the system named is DU-145. The data set is described as follows: Cytotoxicity against human DU145 cells after 48 hrs by MTT assay. In kind it is functional, cell-based. The note with it: DU-145, 48 h. An outline of the steps:
as §1
On the technique in general: Tetrazolium assays rely on reduction of a dye to a coloured formazan, in cell work by metabolically active cells.

Data set [5] concerns MCF7. In words: Cytotoxicity against human MCF7 cells after 48 hrs by MTT assay. The note with it: MCF7, 48 h. In kind it is functional, cell-based. Summed up:
as §1

Data set [6] is described as follows: Lipophilicity, log P of the compound. In kind it is physicochemical. The note with it: octanol/water.
Data set [7] relates to T-24. In words: Induction of apoptosis in human T24 cells assessed as increase of caspase-3-mediated DEVDase activity at 100 ug/ml after 24 hrs. It is filed as functional. Summed up:
(§2)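 T24 cells exposed 6 or 24 h at 37 C, washed twice in PBS, lysed and centrifuged. Supernatant incubated with DEVD-AFC substrate, cleavage followed kinetically at room temperature (ex 380 nm, em 500 nm). Activity given as U/mg protein, protein by Lowry method with BSA standard.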

Data set [8] deals with T-24. The data set is described as follows: Induction of apoptosis in human T24 cells assessed as increase of caspase-3-mediated DEVDase activity at 1 ug/ml after 6 hrs. It is filed as functional. An outline of the steps:
as §2

Data set [9] relates to T-24. In words: Anticancer activity against human T24 cells assessed as inhibition of cell proliferation at 10 ug/ml after 10 days using crystal violet staining by clonogenic assay. It is filed as functional. An outline of the steps: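 T24 cells (500) seeded at single-cell density and left to adhere overnight. Compound exposure 24 h, then washed with warm PBS and regrown 10 days in fresh medium. Colonies stained with crystal violet to score clonogenic survival.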

The test system of data set [10] is T-24. The data set is described as follows: Induction of apoptosis in human T24 cells assessed as increase of caspase-3-mediated DEVDase activity at 100 ug/ml after 6 hrs. It is filed as functional. Summed up: as §2
In data set [11] the test system is T-24. In words: Induction of apoptosis in human T24 cells assessed as increase of caspase-3-mediated DEVDase activity at 10 ug/ml after 6 hrs. It is filed as functional. Summed up: as §2
The subject of data set [12] is T-24. The data set is described as follows: Anticancer activity against human T24 cells assessed as decreased in intracellular ATP level at 100 ug/ml after 6 hrs by ATPlite assay. In kind it is functional, cell-based. Summed up:
(§3)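 T24 cells in high-glucose DMEM with 10% FCS were exposed 6 h at 37 C to compound over a 1–100 range, alongside untreated controls. Intracellular ATP was measured by ATPlite luminescence kit. Groups were compared by one-way ANOVA with Bonferroni test.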

Data set [13] concerns T-24. In words: Induction of apoptosis in human T24 cells assessed as increase of caspase-3-mediated DEVDase activity at 10 ug/ml after 24 hrs. In kind it is functional. Summed up:
as §2

For data set [14], the system named is T-24. The data set is described as follows: Induction of apoptosis in human T24 cells assessed as increase of caspase-3-mediated DEVDase activity at 1 ug/ml after 24 hrs. It is filed as functional. An outline of the steps: as §2
Data set [15] deals with T-24. In words: Anticancer activity against human T24 cells assessed as decreased in intracellular ATP level after 6 hrs by ATPlite assay. In kind it is functional, cell-based. An outline of the steps:
as §3
In general terms: Cellular ATP, detected with luciferase, serves as a proxy for viable cell number.

The term EC50 denotes the concentration needed to bring the measured effect to its halfway point. Low values mean higher potency in that assay, high ones lower potency in that assay. By logP is commonly meant a log measure of how a compound divides between an organic and an aqueous phase. Broadly, the inhibition is the drop in the measured response relative to a control, in per cent.

In brackets after ≈: the same amount, converted by molar mass. Activity calls are given as the source filed them. The rule behind the calls is not given here.

Take `C[n+]1cc2c3c(ccc2c2ccc4cc5c(cc4c21)OCO5)OCO3` [SANGUINARIUM]: in data set [1], the Activity came to 639.2 U/mg.

On to `Cc1ccccc1NC1=CC(=O)c2ccccc2C1=O`, for which the EC50 in [2] came out at 6.2 µg/mL (≈ 23.5 µM); in data set [3], 7.7 µg/mL (≈ 29.2 µM); in data set [4], 7.7 µg/mL (≈ 29.2 µM); in [5] it was 0.8 µg/mL (≈ 3.04 µM). Further, the log partition coefficient (logP) in data set [6] (read-out: logP) is 2.04.

As to `O=C1C=C(Nc2ccccc2)C(=O)c2ccccc21`, the EC50 in data set [2] is 0.2 µg/mL (≈ 0.802 µM); in data set [3] it was 1.2 µg/mL (≈ 4.81 µM); in data set [4], 4 µg/mL (≈ 16 µM); in [5], 2.6 µg/mL (≈ 10.4 µM). The logP in data set [6] (read-out: logP) is 1.55.

With `COc1ccc(NC2=C(Cl)C(=O)c3ccccc3C2=O)cc1`, the concentration giving a half-maximal response (EC50) in [2] is 13.7 µg/mL (≈ 43.7 µM); in [3], 438 µg/mL (≈ 1390 µM); in data set [4] it was over 1000 µg/mL; in [5] it was over 1000 µg/mL. The logP in [6] (read-out: logP) was 1.46.

With `Cc1ccccc1NC1=C(Cl)C(=O)c2ccccc2C1=O`, the EC50 is 3.2 µg/mL (≈ 10.7 µM) in [2], 9.3 µg/mL (≈ 31.2 µM) in data set [3], 25.8 µg/mL (≈ 86.7 µM) in [4] and 4.9 µg/mL (≈ 16.5 µM) in data set [5]. Also, the logP in data set [6] (read-out: logP) stood at 2.08.

As for `COc1ccc(NC2=CC(=O)c3ccccc3C2=O)cc1`, the EC50 in data set [2] is 35.7 µg/mL (≈ 128 µM); in [3], 8.1 µg/mL (≈ 29 µM); in data set [4], 7.6 µg/mL (≈ 27.2 µM); in data set [5], 3.7 µg/mL (≈ 13.2 µM). The Activity in data set [7] is given as 3.4 U/mg; in [8], 5.9 U/mg; in data set [10] it was 3.4 U/mg; in data set [11] it was 5 U/mg; in data set [13] it was 4.5 U/mg; in data set [14], 5 U/mg. In addition, in [15], the Activity result is “Dose-dependent effect”. The inhibition at 10 µg/mL in data set [9] (T-24, 240 h) was determined as 75%. Also, the outcome in data set [12] was Active. The logP in data set [6] (read-out: logP) amounted to 1.43.

Take `COc1ccc(OC)c(NC2=C(Cl)C(=O)c3ccccc3C2=O)c1`: the concentration for a half-maximal effect (EC50) worked out at 0.7 µg/mL (≈ 2.04 µM) in data set [2], 2.4 µg/mL (≈ 6.98 µM) in data set [3], 6 µg/mL (≈ 17.5 µM) in data set [4] and 4.6 µg/mL (≈ 13.4 µM) in [5]. The logP in [6] (read-out: logP) is 1.34.

Take `O=C1C=C(Nc2ccc(O)cc2)C(=O)c2ccccc21`: the EC50 was 6 µg/mL (≈ 22.6 µM) in data set [2], 2.3 µg/mL (≈ 8.67 µM) in data set [3], 0.9 µg/mL (≈ 3.39 µM) in data set [4] and 0.8 µg/mL (≈ 3.02 µM) in data set [5]. The Activity in data set [7] was determined as 4 U/mg; in [8], 6 U/mg; in data set [10], 3 U/mg; in data set [11], 2.7 U/mg; in data set [13], 4.9 U/mg; in data set [14], 5.1 U/mg. The Activity result in [15] was “Dose-dependent effect”. Further, the outcome in [9] and in data set [12] was Active. The logP in [6] (read-out: logP) was 1.16.

For the compound `CN(C1=C(Cl)C(=O)c2ccccc2C1=O)c1ccccc1`, the EC50 was found to be 0.8 µg/mL (≈ 2.69 µM) in [2], 6 µg/mL (≈ 20.2 µM) in data set [3], 6.7 µg/mL (≈ 22.5 µM) in [4] and 1.2 µg/mL (≈ 4.03 µM) in data set [5]. Further, the logP in [6] (read-out: logP) stood at 2.38.

Regarding `O=C1C(Cl)=C(Nc2ccc(O)cc2)C(=O)c2ccccc21`, the EC50 was found to be 0.6 µg/mL (≈ 2 µM) in data set [2], 0.6 µg/mL (≈ 2 µM) in [3], 1.9 µg/mL (≈ 6.34 µM) in [4] and 2.8 µg/mL (≈ 9.34 µM) in [5]. The logP in [6] (read-out: logP) worked out at 1.2.

On to `CN(C1=CC(=O)c2ccccc2C1=O)c1ccccc1`, for which the 50% effective concentration (EC50) in data set [2] was 43.3 µg/mL (≈ 164 µM); in [3] it was 8.4 µg/mL (≈ 31.9 µM); in data set [4], 20.9 µg/mL (≈ 79.4 µM); in data set [5], 7.8 µg/mL (≈ 29.6 µM). The logP in data set [6] (read-out: logP) came out at 2.34.

For `O=C1C(Cl)=C(Nc2ccccc2)C(=O)c2ccccc21`, the EC50 stood at 9.1 µg/mL (≈ 32.1 µM) in data set [2], 14.8 µg/mL (≈ 52.2 µM) in [3], 66.8 µg/mL (≈ 235 µM) in data set [4] and 6.3 µg/mL (≈ 22.2 µM) in data set [5]. The compound also came in with a logP in data set [6] of 1.59.

Turning to `COc1ccc(OC)c(NC2=CC(=O)c3ccccc3C2=O)c1`, the EC50 in data set [2] stood at 11.5 µg/mL (≈ 37.2 µM); in data set [3], 10.9 µg/mL (≈ 35.2 µM); in data set [4], 35.2 µg/mL (≈ 114 µM); in data set [5] it was 1.2 µg/mL (≈ 3.88 µM). Further, the logP in [6] (read-out: logP) was 1.3.
